As usually defined, the Kd is the equilibrium constant for the complex coming apart. The inhibition is the share of the control response that was lost under treatment. The IC50 is the concentration that gives 50% inhibition.

The structures appear in SMILES notation.

The target of the first assay is T1, Cysteinyl leukotriene receptor 1 (Cavia porcellus, UniProt Q2NNR5).
T1 sequence (Q2NNR5 whole entry): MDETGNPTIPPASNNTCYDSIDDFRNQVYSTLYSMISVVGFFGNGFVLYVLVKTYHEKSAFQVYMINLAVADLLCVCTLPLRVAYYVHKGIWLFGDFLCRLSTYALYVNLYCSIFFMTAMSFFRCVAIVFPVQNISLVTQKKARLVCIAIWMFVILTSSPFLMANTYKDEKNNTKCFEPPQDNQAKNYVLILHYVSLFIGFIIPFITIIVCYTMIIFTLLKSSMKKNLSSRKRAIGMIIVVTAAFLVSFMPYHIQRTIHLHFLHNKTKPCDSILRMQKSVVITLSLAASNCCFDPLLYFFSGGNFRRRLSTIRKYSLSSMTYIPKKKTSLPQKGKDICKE
Description: In vitro affinity for CysLT1 receptors on guinea pig lung membranes, measured by displacement of [3H]LTD4. Type of assay: tissue-based.
Details: not given
Put shortly: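 Guinea pig lung membrane fractions (about 170 µg/mL) with 0.2 nM [3H]LTD4 and test compound in 10 mM PIPES buffer, pH 7.5 (10 mM CaCl2, 10 mM MgCl2, 50 mM NaCl, 2 mM cysteine, 2 mM glycine), 30 min at 22 °C. Stopped with ice-cold Tris-HCl/NaCl, vacuum-filtered, filter radioactivity counted. Means ± SD of three determinations.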
In general terms: In a radioligand displacement assay an active substance lowers the binding of a labelled ligand.
Turning to `O=c1cc(-c2cccc(/C=C/c3ccc4ccccc4n3)c2)oc2c(-c3nn[nH]n3)cc(Cl)cc12`, binding was characterised by a dissociation constant (Kd) of 11 µM.
On the same count and under the same terms, the same measure for `O=C(O)c1cccc2c(=O)cc(-c3cccc(/C=C/c4ccc5ccccc5n4)c3)oc12`: 0.017 µM.
`O=C(O)c1ccc2c(=O)cc(-c3cccc(/C=C/c4ccc5ccccc5n4)c3)oc2c1`: binding was characterised by a dissociation constant (Kd) of 1.73 µM.
With `O=C(O)c1cccc2c(=O)cc(-c3ccc(OCc4ccccc4)cc3)oc12`, the Kd is 55 µM.

For the next assay, the target named is T2, Cysteinyl leukotriene receptor 1 (Cavia porcellus) (UniProt Q2NNR5).
T2 sequence (whole entry): T1 sequence (Q2NNR5 whole entry)
Description: In vitro inhibition of [3H]LTD4 binding to CysLT1 receptors on guinea pig lung membranes. Type of assay: tissue-based. Also on record: concentration or dose not given beside the values. To be noted: concentration not given here. Put shortly:
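Guinea pig lung membrane fractions (about 170 µg/mL) with 0.2 nM [3H]LTD4 and test compound in 10 mM PIPES buffer, pH 7.5 (10 mM CaCl2, 10 mM MgCl2, 50 mM NaCl, 2 mM cysteine, 2 mM glycine), 30 min at 22 °C. Stopped with ice-cold Tris-HCl/NaCl, vacuum-filtered, filter radioactivity counted. Means ± SD of three determinations. Percent inhibition taken at 10^-5 M where no KD obtained.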
In turn, `O=C(O)c1ccc2oc(-c3ccc(/C=C/c4ccc5ccccc5n4)cc3)cc(=O)c2c1` had an inhibition of 28%.
On the same count and under the same terms, the same measure for `N#Cc1cc(Cl)cc2c(=O)cc(-c3cccc(/C=C/c4ccc5ccccc5n4)c3)oc12`: 0%; for `CCOC(=O)c1cccc2c(=O)cc(-c3cccc(OCc4ccc5ccccc5n4)c3)oc12`: 38%.
As for `O=C(O)c1ccc2oc(-c3ccc(OCc4ccccc4)cc3)cc(=O)c2c1`, the inhibition was 23%.
Still for that read-out and setting: the same measure for `CCOC(=O)c1cccc2c(=O)cc(-c3ccc(OCc4ccc5ccccc5n4)cc3)oc12`: 32%; for `O=C(O)c1cccc2c(=O)cc(-c3ccc(OCc4ccc5ccccc5c4)cc3)oc12`: 32%.
On the same count and under the same terms, the same measure for `O=C(O)c1cccc2c(=O)cc(-c3cccc(OCc4ccccc4)c3)oc12`: 50%.

For a further assay, the species on record is Cavia porcellus. Description: Ex vivo inhibition of LTD4 induced contraction of guinea pig ileum. Type of assay: functional.
Details: not given
An outline of the steps: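 Ileum segments (2 cm) from male guinea pigs, mounted open-lumen on a transducer. Compounds in DMSO, 10^-5 to 3.0 × 10^-9 M, preincubated 30 min, then contraction evoked by 10^-8 M LTD4. Indomethacin (10^-6 M) added to the bath 10 min before LTD4.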
In turn, `O=C(O)c1cc(Br)cc2c(=O)cc(-c3cccc(/C=C/c4ccc5ccccc5n4)c3)oc12` displayed an IC50 of 0.1 µM.
On the same count and under the same terms, the same measure for `O=C(O)c1cccc2c(=O)cc(-c3cccc(/C=C/c4ccc5ccccc5n4)c3)oc12`: 0.042 µM; for `O=C(O)c1cc(Br)cc2c(=O)cc(-c3cccc(OCc4ccc5ccccc5n4)c3)oc12`: 0.061 µM.
Same read-out and setting: the result for `Cc1cc(C(=O)O)c2oc(-c3cccc(/C=C/c4ccc5ccccc5n4)c3)cc(=O)c2c1` reads 0.028 µM; that for `O=C(O)c1cc(Cl)cc2c(=O)cc(-c3cccc(/C=C/c4ccc5ccccc5n4)c3)oc12`, 0.015 µM.
